From ChEMBL document CHEMBL3259768, “Structure-activity relationships for vitamin D3-based aromatic a-ring analogues as hedgehog pathway inhibitors” (J Med Chem, 2014)
pIC50: −log10 of the molar value. One block for each compound: values may come before it. Calls of active or inactive are those of the source. The calls are words filed in the database; no cut-off is given here.

What was measured:
[1] = target: T1, Vitamin D3 receptor (Mus musculus) (UniProt P48281); experiment: Activation of VDR in mouse C3H10T1/2 cells assessed as upregulation of CYP24A1 mRNA expression at 5 uM after 24 hrs by RT-PCR analysis relative to DMSO-treated control; assay type: cell-based; settings: C3H 10T1/2
T1 sequence (whole entry): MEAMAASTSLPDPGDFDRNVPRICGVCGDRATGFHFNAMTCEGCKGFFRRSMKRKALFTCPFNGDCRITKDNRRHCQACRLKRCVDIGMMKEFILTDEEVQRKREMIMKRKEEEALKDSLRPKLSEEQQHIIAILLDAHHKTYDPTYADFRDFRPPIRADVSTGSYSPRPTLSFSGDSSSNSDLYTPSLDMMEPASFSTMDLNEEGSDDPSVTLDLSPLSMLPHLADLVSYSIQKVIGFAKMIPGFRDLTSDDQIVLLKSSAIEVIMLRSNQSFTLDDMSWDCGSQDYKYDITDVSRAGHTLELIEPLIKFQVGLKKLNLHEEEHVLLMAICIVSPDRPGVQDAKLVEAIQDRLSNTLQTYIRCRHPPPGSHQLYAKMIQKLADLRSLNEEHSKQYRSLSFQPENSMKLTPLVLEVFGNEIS
Outline: (§1)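 Cyp24A1 mRNA read by qPCR after 24 h exposure at 5 μM. Up-regulation normalized to DMSO control, set to 1.0.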

[2] = Inhibition of hedgehog signaling pathway-mediated GLI1 mRNA expression in mouse C3H10T1/2 cells assessed as residual activity at 5 uM after 24 hrs by RT-PCR analysis relative to 20alpha-hydroxycholesterol/22(S)-hydroxycholesterol; assay type: cell-based; settings: C3H 10T1/2
Outline: (§2)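 C3H10T1/2 cells co-treated with analogue and the oxysterol Hh activators 20α-hydroxycholesterol plus 22(S)-hydroxycholesterol (5 μM each) for 24 h. Gli1 mRNA measured by qPCR as % of OHC-only control (100%). Analogue at 5 μM, or at 0.5 μM where stated.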

[3] = Inhibition of hedgehog signaling pathway-mediated GLI1 mRNA expression in mouse C3H10T1/2 cells after 24 hrs by RT-PCR analysis; assay type: cell-based; settings: for inhibition: C3H 10T1/2; for pIC50: C3H 10T1/2, 24 h
Outline: (§3)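 OHC-stimulated C3H10T1/2 cells (20α- and 22(S)-hydroxycholesterol, 5 μM each) given analogue at a range of concentrations. Gli1 and Ptch mRNA quantified by qPCR. IC50 given as mean ± SEM of at least two experiments run in triplicate.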

[4] = Inhibition of hedgehog signaling pathway-mediated PTCH mRNA expression in mouse C3H10T1/2 cells after 24 hrs by RT-PCR analysis; assay type: cell-based; settings: C3H 10T1/2, 24 h; outline: as §3
[5] = Inhibition of hedgehog signaling pathway-mediated GLI1 mRNA expression in mouse ASZ001 cells after 24 hrs by RT-PCR analysis; assay type: cell-based; settings: ASZ001, 24 h
Outline: (§4)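 ASZ001 (murine BCC) or DAOY (human medulloblastoma) cells given analogue at a range of concentrations. Gli1 and Ptch mRNA quantified by qPCR. IC50 given as mean ± SEM of at least two experiments in triplicate.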

[6] = Inhibition of hedgehog signaling pathway-mediated GLI1 mRNA expression in human DaOY cells after 24 hrs by RT-PCR analysis; assay type: cell-based; outline: as §4
[7] = Inhibition of hedgehog signaling pathway-mediated PTCH mRNA expression in human DaOY cells after 24 hrs by RT-PCR analysis; assay type: cell-based; outline: as §4
[8] = target: T2, Vitamin D3 receptor (Homo sapiens) (UniProt P11473); experiment: Activation of VDR in human DaOY cells assessed as upregulation of CYP24A1 mRNA expression at 5 uM after 24 hrs by RT-PCR analysis relative to DMSO-treated control; assay type: cell-based; outline: as §1
T2 sequence (whole entry): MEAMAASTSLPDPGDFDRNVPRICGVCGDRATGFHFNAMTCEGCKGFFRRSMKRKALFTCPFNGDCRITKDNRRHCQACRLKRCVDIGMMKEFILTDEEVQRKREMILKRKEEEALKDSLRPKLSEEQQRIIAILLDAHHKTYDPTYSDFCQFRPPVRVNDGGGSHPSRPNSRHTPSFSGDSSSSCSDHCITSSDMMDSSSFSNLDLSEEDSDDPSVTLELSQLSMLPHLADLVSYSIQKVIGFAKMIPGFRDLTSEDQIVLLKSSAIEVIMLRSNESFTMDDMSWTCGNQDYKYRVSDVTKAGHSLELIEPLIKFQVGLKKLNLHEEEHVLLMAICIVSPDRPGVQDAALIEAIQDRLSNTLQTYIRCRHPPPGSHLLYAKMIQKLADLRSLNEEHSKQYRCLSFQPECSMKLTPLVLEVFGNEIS

[9] = target: T1, Vitamin D3 receptor (Mus musculus); experiment: Activation of VDR in mouse ASZ001 cells assessed as upregulation of CYP24A1 mRNA expression at 5 uM after 24 hrs by RT-PCR analysis relative to DMSO-treated control; assay type: cell-based; outline: as §1
[10] = target: T2, Vitamin D3 receptor (Homo sapiens); experiment: Competitive binding affinity to full length human VDR by fluorescence polarization assay
Outline: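 Fluorescence polarization competition against a tight-binding fluorescent ligand on full-length human VDR. Tested at up to 100 μM, with calcitriol as positive control. At least two separate experiments.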

[11] = Inhibition of hedgehog signaling pathway-mediated GLI1 mRNA expression in mouse C3H10T1/2 cells assessed as residual activity at 0.5 uM after 24 hrs by RT-PCR analysis relative to 20alpha-hydroxycholesterol/22(S)-hydroxycholesterol; assay type: cell-based; settings: C3H 10T1/2; outline: as §2
[12] = Inhibition of hedgehog signaling pathway-mediated PTCH mRNA expression in mouse ASZ001 cells up to 10 uM after 24 hrs by RT-PCR analysis; assay type: cell-based
[13] = Inhibition of hedgehog signaling pathway-mediated GLI1 mRNA expression in mouse C3H10T1/2 cells after 24 hrs by RT-PCR analysis in presence of (1R,3aR,4S,7aR)-7a-methyl-1-((R)-6-methylheptan-2-yl)octahydro-1H-inden-4-yl 3-hydroxybenzoate; assay type: cell-based; settings: C3H 10T1/2

SMILES: CC(C)CCC[C@@H](C)[C@H]1CC[C@H]2[C@@H](OC(=O)c3ccc4cc(O)ccc4c3)CCC[C@]12C
fold change (FC) [1]: 0.8
Activity [2]: 91.9%

SMILES: CC(C)CCC[C@@H](C)[C@H]1CC[C@H]2[C@@H](OC(=O)c3cccc4ccccc34)CCC[C@]12C
fold change (FC) [1]: 2.7
Activity [2]: 82.3%

SMILES: CC(C)CCC[C@@H](C)[C@H]1CC[C@H]2[C@@H](OC(=O)c3cccnc3O)CCC[C@]12C
fold change (FC) [1]: 7.5
Activity [2]: 23%

SMILES: COc1ccccc1C(=O)O[C@H]1CCC[C@]2(C)[C@@H]([C@H](C)CCCC(C)C)CC[C@@H]12
fold change (FC) [1]: 0.9
Activity [2]: 98%

SMILES: CS(=O)(=O)c1ccc(C(=O)Nc2ccc(Cl)c(-c3ccccn3)c2)c(Cl)c1
Activity [11]: 4.8%
inhibition [12]: inactive
inhibition [13]: Active

SMILES: CC(C)CCC[C@@H](C)[C@H]1CC[C@H]2[C@@H](O)CCC[C@]12C
fold change (FC) [1]: 3.6
Activity [2]: 46.4%

SMILES: CC(C)CCC[C@@H](C)[C@H]1CC[C@H]2[C@@H](OC(=O)c3cc4ccccc4[nH]3)CCC[C@]12C
fold change (FC) [1]: 2.7
Activity [2]: 84.5%

SMILES: CC(C)CCC[C@@H](C)[C@H]1CC[C@H]2[C@@H](OC(=O)c3cc(O)cc(O)c3)CCC[C@]12C
Activity [10]: > 100 µM
inhibition [3]: Dose-dependent effect
pIC50 [3]: 5.74
pIC50 [4]: 5.35
pIC50 [5]: 5.39
fold change (FC) [1]: 19
pIC50 [6]: 5.24
pIC50 [7]: < 5.00
fold change (FC) [8]: 0.3
fold change (FC) [9]: 3.6
Activity [2]: 8.6%

SMILES: CC(C)CCC[C@@H](C)[C@H]1CC[C@H]2[C@@H](OC(=O)c3cccc4cc(O)ccc34)CCC[C@]12C
fold change (FC) [1]: 4.7
Activity [2]: 103%

SMILES: CC(C)CCC[C@@H](C)[C@H]1CC[C@H]2[C@@H](OC(=O)c3ccc4ccccc4c3)CCC[C@]12C
fold change (FC) [1]: 3
Activity [2]: 77.4%

SMILES: CC(C)CCC[C@@H](C)[C@H]1CC[C@H]2[C@@H](OC(=O)c3ccco3)CCC[C@]12C
fold change (FC) [1]: 1.7
Activity [2]: 95%

SMILES: CC(C)CCC[C@@H](C)[C@H]1CC[C@H]2[C@@H](OC(=O)c3ccccc3Cl)CCC[C@]12C
fold change (FC) [1]: 0.9
Activity [2]: 109%

SMILES: CC(C)CCC[C@@H](C)[C@H]1CC[C@H]2[C@@H](OC(=O)c3ccccc3O)CCC[C@]12C
fold change (FC) [1]: 1.2
Activity [2]: 115%

SMILES: CC(C)CCC[C@@H](C)[C@H]1CC[C@H]2[C@@H](OC(=O)c3cc(O)c(O)c(O)c3)CCC[C@]12C
Activity [10]: > 100 µM
inhibition [3]: Dose-dependent effect
pIC50 [3]: 5.96
pIC50 [4]: 5.89
pIC50 [5]: 5.09
fold change (FC) [1]: 11
pIC50 [6]: 5.04
pIC50 [7]: < 5.00
fold change (FC) [8]: 1
fold change (FC) [9]: 1.3
Activity [2]: 5.1%

SMILES: CC(C)CCC[C@@H](C)[C@H]1CC[C@H]2[C@@H](OC(=O)c3ncccc3O)CCC[C@]12C
fold change (FC) [1]: 3.1
Activity [2]: 36.5%

SMILES: CC(C)CCC[C@@H](C)[C@H]1CC[C@H]2[C@@H](OC(=O)c3ccc(N(C)C)cc3)CCC[C@]12C
fold change (FC) [1]: 1.4
Activity [2]: 107%

Continued, in another order:

fold change (FC) [1]: 0.9
SMILES: COc1ccc(C(=O)O[C@H]2CCC[C@]3(C)[C@@H]([C@H](C)CCCC(C)C)CC[C@@H]23)cc1
Activity [2]: 113%

fold change (FC) [1]: 17.1
SMILES: CC(C)CCC[C@@H](C)[C@H]1CC[C@H]2[C@@H](OC(=O)c3cccnc3)CCC[C@]12C
Activity [2]: 20.7%

fold change (FC) [1]: 0.8
SMILES: CC(C)CCC[C@@H](C)[C@H]1CC[C@H]2[C@@H](OC(=O)c3ccc(Cl)cc3)CCC[C@]12C
Activity [2]: 77.7%

pIC50 [3]: 5.89
pIC50 [4]: 5.60
pIC50 [5]: 5.15
fold change (FC) [1]: 24.3
pIC50 [6]: 5.04
pIC50 [7]: < 5.00
fold change (FC) [8]: 0.5
fold change (FC) [9]: 2.5
SMILES: CC(C)CCC[C@@H](C)[C@H]1CC[C@H]2[C@@H](OC(=O)c3cccc(N)c3)CCC[C@]12C
inhibition [3]: Dose-dependent effect
Activity [2]: 2.4%

Activity [10]: > 100 µM
pIC50 [3]: 5.55
pIC50 [4]: 5.48
pIC50 [5]: 5.18
fold change (FC) [1]: 18.8
pIC50 [6]: < 5.00
pIC50 [7]: < 5.00
fold change (FC) [8]: 1.5
fold change (FC) [9]: 6.3
SMILES: CC(C)CCC[C@@H](C)[C@H]1CC[C@H]2[C@@H](OC(=O)c3ccc(O)cc3)CCC[C@]12C
inhibition [3]: Dose-dependent effect
Activity [2]: 2.4%

fold change (FC) [1]: 2.2
SMILES: CC(C)CCC[C@@H](C)[C@H]1CC[C@H]2[C@@H](OC(=O)c3ccoc3)CCC[C@]12C
Activity [2]: 91.5%

Activity [10]: > 100 µM
pIC50 [3]: 6.00
pIC50 [4]: 5.54
pIC50 [5]: 5.28
fold change (FC) [1]: 140
pIC50 [6]: < 5.00
pIC50 [7]: < 5.00
fold change (FC) [8]: 2.2
fold change (FC) [9]: 2.1
SMILES: CC(C)CCC[C@@H](C)[C@H]1CC[C@H]2[C@@H](OC(=O)c3ccc(N)cc3)CCC[C@]12C
inhibition [3]: Dose-dependent effect
Activity [2]: 15.4%

Activity [10]: > 100 µM
pIC50 [3]: 5.33
pIC50 [4]: 4.90
pIC50 [5]: 5.32
fold change (FC) [1]: 57.1
pIC50 [6]: < 5.00
pIC50 [7]: < 5.00
fold change (FC) [8]: 1.1
fold change (FC) [9]: 4.8
SMILES: CC(C)CCC[C@@H](C)[C@H]1CC[C@H]2[C@@H](OC(=O)c3ccccn3)CCC[C@]12C
inhibition [3]: Dose-dependent effect
Activity [2]: 14.1%

fold change (FC) [1]: 14.7
SMILES: CC(C)CCC[C@@H](C)[C@H]1CC[C@H]2[C@@H](OC(=O)c3ccncc3)CCC[C@]12C
Activity [2]: 51.1%

fold change (FC) [1]: 1.3
SMILES: CC(C)CCC[C@@H](C)[C@H]1CC[C@H]2[C@@H](OC(=O)c3ccsc3)CCC[C@]12C
Activity [2]: 109%

fold change (FC) [1]: 1.6
SMILES: CC(C)CCC[C@@H](C)[C@H]1CC[C@H]2[C@@H](OC(=O)c3cccs3)CCC[C@]12C
Activity [2]: 109%
